Measurements taken from ChEMBL document CHEMBL1124843, “Water-soluble renin inhibitors: design of a subnanomolar inhibitor with a prolonged duration of action” (J Med Chem, 1990).
In brackets after ≈: the same amount, converted by molar mass.

Tests used:
[1] = target: T1, Renin (Homo sapiens, UniProt P00797); assay: Inhibitory activity against purified human renal renin at pH 6.5; type: functional
T1 sequence (P00797 whole entry): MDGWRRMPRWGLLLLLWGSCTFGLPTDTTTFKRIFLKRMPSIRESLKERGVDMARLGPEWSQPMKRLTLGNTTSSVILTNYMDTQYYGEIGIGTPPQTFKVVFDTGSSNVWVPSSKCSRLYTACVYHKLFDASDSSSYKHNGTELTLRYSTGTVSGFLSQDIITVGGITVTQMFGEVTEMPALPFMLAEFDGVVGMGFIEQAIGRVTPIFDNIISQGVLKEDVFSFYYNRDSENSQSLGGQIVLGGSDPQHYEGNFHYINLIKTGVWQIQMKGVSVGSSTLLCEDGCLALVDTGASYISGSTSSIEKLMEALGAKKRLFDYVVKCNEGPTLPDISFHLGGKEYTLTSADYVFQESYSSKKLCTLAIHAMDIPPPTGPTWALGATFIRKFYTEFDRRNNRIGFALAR

[2] = Log P value at the pH of 6.5; type: physicochemical; settings: octanol/water, pH 6.5; read-out: LogD6.5
Procedure, shortened: (§1)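 Octanol/water partition. Inhibitor (0.3–0.5 mg) was dissolved in 1.00 mL octanol, and 200 μL was added to 5.00 mL buffer: 0.1 M PIPES pH 6.5 or 0.1 M HEPES pH 7.4. Samples were shaken 2 h and centrifuged, and both phases were diluted and quantified by HPLC. P was calculated from peak areas × dilution factors.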

[3] = target: T1, Renin; assay: Inhibitory activity against human plasma renin at pH 7.4; type: functional, cell-free
[4] = Log P value at the pH of 7.4; type: physicochemical; settings: octanol/water, pH 7.4; read-out: LogD7.4; procedure, shortened: as §1
[5] = Solubility at 37 degree C and pH of 7.4; type: physicochemical; settings: pH 7.4; read-out: S
[6] = target: Renin (Macaca fascicularis); assay: Inhibitory activity against monkey plasma renin at pH 7.4
[7] = % change in blood pressure when administarted intravenously.; type: ADME; settings: iv
Procedure, shortened: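 Anesthetized, salt-depleted cynomolgus monkeys, 0.1 mg/kg iv bolus (n = 5). Maximum % change in mean arterial pressure taken from the T = 0 baseline. […] Values are mean ± SE.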

[8] = Plasma level when given intraduodenally to anesthetized rats from portal sample at 30 min; type: ADME, organism-based; settings: rat, read-out: Plasma level
Procedure, shortened: (§2)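 Anesthetized rats (n = 4) received unlabelled drug intraduodenally at 10 mg/kg. Portal and systemic blood were sampled at 10 and 30 min. Plasma drug levels were determined by a renin inhibition assay. Values are mean ± SE.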

[9] = Plasma level when given intraduodenally to anesthetized rats (systemic) at 10 min; type: ADME, organism-based; settings: rat, read-out: Plasma level; procedure, shortened: as §2
[10] = Plasma level when given intraduodenally to anesthetized rats (systemic) at 30 min; type: ADME, organism-based; settings: rat, read-out: Plasma level; procedure, shortened: as §2
[11] = Plasma level when given intraduodenally to anesthetized rats from portal sample at 10 min; type: ADME, organism-based; settings: rat, read-out: Plasma level; procedure, shortened: as §2
[12] = test system: Rattus norvegicus; assay: metabolic profile radiolabeled [14C]-21 in rats when administered orally at the dose of 1.0 mg/kg; type: ADME, organism-based; set-up: dose 1 mg/kg, route oral; settings: in vivo, po
Procedure, shortened: (§3)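 Rats were dosed orally or iv at 1 mg/kg with 14C-labelled drug. Urine and fecal samples were profiled by C-18 HPLC with a linear 15–50% aqueous acetonitrile gradient containing 0.1% TFA. Peaks were tentatively identified by retention time against reference standards, using 215 nm absorbance or radioactivity. Results are given as % of 14C dose, mean ± SE, n = 2.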

[13] = test system: Rattus norvegicus; assay: Excretion of radiolabeled [14C]-21 in rats when administered intravenously at the dose of 1.0 mg/kg; type: ADME, organism-based; set-up: dose 1 mg/kg, route intravenous; settings: in vivo, iv
Procedure, shortened: (§4)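 Rats got [14C]-labelled inhibitor (label at oxazolidinone carbonyl), 1 mg/kg orally or intravenously. Urine and feces were collected over 72 h. Feces were homogenized in 70% aqueous ethanol and aliquots burned in a sample oxidizer. Total radioactivity was counted by liquid scintillation with internal-standard quench correction and expressed as % of dose. Mean ± SE, n = 2.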

[14] = test system: Rattus norvegicus; assay: Excretion of radiolabeled [14C]-21 in rats when administered orally at the dose of 1.0 mg/kg; type: ADME, organism-based; set-up: dose 1 mg/kg, route oral; settings: in vivo, po; procedure, shortened: as §4
[15] = test system: Rattus norvegicus; assay: metabolic profile radiolabeled [14C]-21 in rats when administered intravenously at the dose of 1.0 mg/kg; type: ADME, organism-based; set-up: dose 1 mg/kg, route intravenous; settings: in vivo, iv; procedure, shortened: as §3

IC50 [1]	logD [2]	IC50 [3]	logD [4]	solubility [5]	SMILES	also measured
8.5 nM	1.58	26 nM	1.67		CCN1C[C@@H]([C@H](O)[C@H](CC2CCCCC2)NC(=O)[C@H](Cc2cnc[nH]2)NC(=O)[C@H](Cc2ccc(OC)cc2)NC(=O)N2C[C@H](OCOCCOC)[C@H](OCOCCOC)C2)OC1=O	
0.59 nM	2.29	1.5 nM	2.45	3.4 mM (≈ 2270 µg/mL)	CCN1C[C@@H]([C@H](O)[C@H](CC2CCCCC2)NC(=O)[C@H](Cc2cnc[nH]2)NC(=O)[C@@H](CC(=O)N(C)CCOC)Cc2ccccc2)OC1=O	
12 nM	1.94	59 nM	2.06		CCN1C[C@@H]([C@H](O)[C@H](CC2CCCCC2)NC(=O)[C@H](Cc2cnc[nH]2)NC(=O)[C@H](Cc2ccc(OC)cc2)NC(=O)N2C[C@H](OCOC)[C@H](OCOC)C2)OC1=O	
6.9 nM	0.91	8.7 nM	1.22		CCN1C[C@@H]([C@H](O)[C@H](CC2CCCCC2)NC(=O)[C@H](Cc2c[nH]cn2)NC(=O)[C@H](Cc2ccc(OC)cc2)NC(=O)N2C[C@@H](O)[C@@H](O)C2)OC1=O	
				0.045 mM (≈ 26.9 µg/mL)	CC(C)C(=O)N[C@@H](Cc1ccccc1)C(=O)N[C@@H](Cc1cnc[nH]1)C(=O)N[C@@H](CC1CCCCC1)[C@@H](O)[C@@H](O)CN=[N+]=[N-]	IC50 [6]: 0.29 nM; Change [7]: 18%
1.6 nM	1.56	7.3 nM	1.87	8.7 mM (≈ 7470 µg/mL)	CCN1C[C@@H]([C@H](O)[C@H](CC2CCCCC2)NC(=O)[C@H](Cc2cnc[nH]2)NC(=O)[C@@H](CC(=O)N2C[C@H](OCOCCOC)[C@H](OCOCCOC)C2)Cc2ccccc2)OC1=O	
0.85 nM	1.74	2.5 nM	1.94	5.2 mM (≈ 3410 µg/mL)	CCN1C[C@@H]([C@H](O)[C@H](CC2CCCCC2)NC(=O)[C@H](Cc2cnc[nH]2)NC(=O)[C@@H](CC(=O)N(C)CCO)Cc2ccccc2)OC1=O	
	1.89		2.21	5.4 mM (≈ 4010 µg/mL)	CCN1C[C@@H]([C@H](O)[C@H](CC2CCCCC2)NC(=O)[C@H](Cc2c[nH]cn2)NC(=O)[C@@H](CC(=O)N(C)CCOCOCCOC)Cc2ccccc2)OC1=O	concentration at 0.5 h [8]: 420 ng/mL; concentration at 10 min [9]: 1.6 ng/mL; concentration at 0.5 h [10]: 2.5 ng/mL; Change [7]: 43%; concentration at 10 min [11]: 360 ng/mL; Dose [12]: 73%; Dose [13]: 8.5%; Dose [14]: 1.9%; Dose [15]: 35%
0.99 nM	1.9	1.3 nM	2.2		CCN1C[C@@H]([C@H](O)[C@H](CC2CCCCC2)NC(=O)[C@H](Cc2cnc[nH]2)NC(=O)[C@@H](CC(=O)N2CCOCC2)Cc2ccccc2)OC1=O	
1.7 nM	2.67	9.9 nM	2.85	0.37 mM (≈ 242 µg/mL)	CCN1C[C@@H]([C@H](O)[C@H](CC2CCCCC2)NC(=O)[C@H](Cc2c[nH]cn2)NC(=O)[C@H](Cc2ccc(OC)cc2)NC(=O)C(C)C)OC1=O	
4.6 nM	2.08	27 nM	2.3	2.1 mM (≈ 1530 µg/mL)	CCN1C[C@@H]([C@H](O)[C@H](CC2CCCCC2)NC(=O)[C@H](Cc2c[nH]cn2)NC(=O)[C@H](Cc2ccc(OC)cc2)NC(=O)N(C)CCOCOC)OC1=O	
1.7 nM	1.83	14 nM	2.03		CCN1C[C@@H]([C@H](O)[C@H](CC2CCCCC2)NC(=O)[C@H](Cc2c[nH]cn2)NC(=O)[C@H](Cc2ccc(OC)cc2)NC(=O)N(C)CCOCOCCOC)OC1=O	
3.4 nM	1.91	9.6 nM	2.11	5.9 mM (≈ 4120 µg/mL)	CCN1C[C@@H]([C@H](O)[C@H](CC2CCCCC2)NC(=O)[C@H](Cc2cnc[nH]2)NC(=O)[C@H](Cc2ccc(OC)cc2)NC(=O)N2CCOCC2)OC1=O	
7.9 nM	1.2	46 nM	1.42		CCN1C[C@@H]([C@H](O)[C@H](CC2CCCCC2)NC(=O)[C@H](Cc2cnc[nH]2)NC(=O)[C@H](Cc2ccc(OC)cc2)NC(=O)N(C)CC(O)CO)OC1=O (stereo partly drawn)	
2.7 nM	2.08	11 nM	2.31	4.5 mM (≈ 3470 µg/mL)	CCN1C[C@@H]([C@H](O)[C@H](CC2CCCCC2)NC(=O)[C@H](Cc2cnc[nH]2)NC(=O)[C@@H](CC(=O)N2C[C@H](OCOC)[C@H](OCOC)C2)Cc2ccccc2)OC1=O	
0.49 nM	2.28	1.1 nM	2.49		CCN1C[C@@H]([C@H](O)[C@H](CC2CCCCC2)NC(=O)[C@H](Cc2cnc[nH]2)NC(=O)[C@@H](CC(=O)N(C)CCOCOC)Cc2ccccc2)OC1=O	
